Assay [1] in a line: Inhibition of rat small intestinal maltase using maltose as substrate incubated for 30 mins by glucose-oxidase method. The method in brief: (§1)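 Rat small-intestinal α-glucosidases in 0.1 M maleate buffer (pH 6.0). Test sample dissolved in DMSO, diluted with maleate buffer (10% DMSO in sample solution; 2.5% final). Substrate solution concentrations were maltose 74 mM (maltase), sucrose 74 mM (sucrase) and isomaltose 7.4 mM (isomaltase). Substrate, sample and enzyme were mixed at 37 °C for 30 min, stopped by 2 min boiling, and glucose read by glucose oxidase.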

A further assay deals with Maltase-glucoamylase (Homo sapiens, UniProt O43451). Description: Inhibition of human small intestine microsomal maltase using maltose as substrate incubated for 30 mins by glucose-oxidase method. The procedure, abridged: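 Enzyme was human small-intestinal microsome in 0.1 M maleate buffer (pH 6.0), with maltose as substrate. Test sample was dissolved in DMSO and diluted in maleate buffer. Sample, substrate and enzyme were incubated at 37 °C for 30 min, stopped by boiling for 2 min, and glucose measured by the glucose-oxidase method.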

For assay [2], the target named is T1, Sucrase-isomaltase, intestinal (Rattus norvegicus, UniProt P23739). The assay can be described thus: Inhibition of rat small intestinal isomaltase using isomaltose as substrate incubated for 30 mins by glucose-oxidase method. The procedure, abridged:
as §1

In assay [3] the target is T1, Sucrase-isomaltase, intestinal. Description: Inhibition of rat small intestinal sucrase using sucrose as substrate incubated for 30 mins by glucose-oxidase method. The method in brief: as §1

Results on twelve compounds are retold here after ChEMBL document CHEMBL3813698, “Hydrophobic substituents increase the potency of salacinol, a potent α-glucosidase inhibitor from Ayurvedic traditional medicine 'Salacia'” (Bioorg Med Chem, 2016).

The term IC50 denotes the concentration needed to halve the response being measured. Read a low IC50 as inhibition by little substance.

Structures are written as SMILES.

T1 sequence (P23739 1-1013 limits assumed): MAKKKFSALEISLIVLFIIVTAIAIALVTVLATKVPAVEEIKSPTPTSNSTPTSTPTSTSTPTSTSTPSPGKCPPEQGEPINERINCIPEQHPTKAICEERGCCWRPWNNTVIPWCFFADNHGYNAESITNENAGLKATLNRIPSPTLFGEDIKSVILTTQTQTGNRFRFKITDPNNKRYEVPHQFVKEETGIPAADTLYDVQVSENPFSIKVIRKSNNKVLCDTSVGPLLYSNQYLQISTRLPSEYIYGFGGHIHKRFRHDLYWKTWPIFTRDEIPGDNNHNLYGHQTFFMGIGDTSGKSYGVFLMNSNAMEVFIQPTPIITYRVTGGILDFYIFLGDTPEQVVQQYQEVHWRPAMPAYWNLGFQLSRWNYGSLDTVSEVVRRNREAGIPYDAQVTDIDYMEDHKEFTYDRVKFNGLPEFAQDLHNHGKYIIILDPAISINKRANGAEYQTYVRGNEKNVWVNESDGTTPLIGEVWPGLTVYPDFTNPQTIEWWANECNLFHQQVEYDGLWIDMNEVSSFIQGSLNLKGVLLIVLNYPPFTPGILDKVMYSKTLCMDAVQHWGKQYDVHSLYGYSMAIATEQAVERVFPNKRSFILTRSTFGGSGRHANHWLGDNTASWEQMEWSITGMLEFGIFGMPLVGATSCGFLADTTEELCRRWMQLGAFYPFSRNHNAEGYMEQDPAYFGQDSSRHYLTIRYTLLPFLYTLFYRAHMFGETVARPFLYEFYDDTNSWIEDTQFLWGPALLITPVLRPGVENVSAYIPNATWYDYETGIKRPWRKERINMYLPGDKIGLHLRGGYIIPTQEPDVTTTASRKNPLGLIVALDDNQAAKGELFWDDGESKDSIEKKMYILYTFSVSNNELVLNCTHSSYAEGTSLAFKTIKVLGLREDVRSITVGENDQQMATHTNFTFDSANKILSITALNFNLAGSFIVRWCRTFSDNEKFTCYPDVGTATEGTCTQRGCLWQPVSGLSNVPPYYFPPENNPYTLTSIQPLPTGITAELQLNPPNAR
T1 sequence (P23739 1014-1841 limits assumed): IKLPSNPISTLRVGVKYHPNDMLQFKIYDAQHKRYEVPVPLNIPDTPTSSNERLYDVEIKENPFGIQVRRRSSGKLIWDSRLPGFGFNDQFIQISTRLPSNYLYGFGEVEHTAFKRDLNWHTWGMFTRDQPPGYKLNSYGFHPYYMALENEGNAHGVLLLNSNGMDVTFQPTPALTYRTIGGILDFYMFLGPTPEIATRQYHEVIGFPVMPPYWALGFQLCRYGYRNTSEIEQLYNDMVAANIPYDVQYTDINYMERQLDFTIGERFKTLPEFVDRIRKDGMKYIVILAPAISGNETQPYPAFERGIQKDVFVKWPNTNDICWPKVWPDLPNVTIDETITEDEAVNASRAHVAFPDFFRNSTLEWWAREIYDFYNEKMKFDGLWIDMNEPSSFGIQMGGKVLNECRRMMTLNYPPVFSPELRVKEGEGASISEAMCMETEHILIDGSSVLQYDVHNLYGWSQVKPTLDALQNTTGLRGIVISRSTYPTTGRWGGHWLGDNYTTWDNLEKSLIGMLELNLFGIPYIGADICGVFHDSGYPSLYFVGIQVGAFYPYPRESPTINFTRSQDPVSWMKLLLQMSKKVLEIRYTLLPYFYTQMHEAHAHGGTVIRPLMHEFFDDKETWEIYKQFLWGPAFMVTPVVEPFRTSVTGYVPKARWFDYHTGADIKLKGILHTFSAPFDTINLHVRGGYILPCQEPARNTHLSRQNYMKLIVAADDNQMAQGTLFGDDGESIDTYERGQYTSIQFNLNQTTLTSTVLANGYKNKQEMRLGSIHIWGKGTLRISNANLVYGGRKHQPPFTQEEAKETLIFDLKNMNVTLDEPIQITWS
Chain of Maltase-glucoamylase (O43451 whole entry): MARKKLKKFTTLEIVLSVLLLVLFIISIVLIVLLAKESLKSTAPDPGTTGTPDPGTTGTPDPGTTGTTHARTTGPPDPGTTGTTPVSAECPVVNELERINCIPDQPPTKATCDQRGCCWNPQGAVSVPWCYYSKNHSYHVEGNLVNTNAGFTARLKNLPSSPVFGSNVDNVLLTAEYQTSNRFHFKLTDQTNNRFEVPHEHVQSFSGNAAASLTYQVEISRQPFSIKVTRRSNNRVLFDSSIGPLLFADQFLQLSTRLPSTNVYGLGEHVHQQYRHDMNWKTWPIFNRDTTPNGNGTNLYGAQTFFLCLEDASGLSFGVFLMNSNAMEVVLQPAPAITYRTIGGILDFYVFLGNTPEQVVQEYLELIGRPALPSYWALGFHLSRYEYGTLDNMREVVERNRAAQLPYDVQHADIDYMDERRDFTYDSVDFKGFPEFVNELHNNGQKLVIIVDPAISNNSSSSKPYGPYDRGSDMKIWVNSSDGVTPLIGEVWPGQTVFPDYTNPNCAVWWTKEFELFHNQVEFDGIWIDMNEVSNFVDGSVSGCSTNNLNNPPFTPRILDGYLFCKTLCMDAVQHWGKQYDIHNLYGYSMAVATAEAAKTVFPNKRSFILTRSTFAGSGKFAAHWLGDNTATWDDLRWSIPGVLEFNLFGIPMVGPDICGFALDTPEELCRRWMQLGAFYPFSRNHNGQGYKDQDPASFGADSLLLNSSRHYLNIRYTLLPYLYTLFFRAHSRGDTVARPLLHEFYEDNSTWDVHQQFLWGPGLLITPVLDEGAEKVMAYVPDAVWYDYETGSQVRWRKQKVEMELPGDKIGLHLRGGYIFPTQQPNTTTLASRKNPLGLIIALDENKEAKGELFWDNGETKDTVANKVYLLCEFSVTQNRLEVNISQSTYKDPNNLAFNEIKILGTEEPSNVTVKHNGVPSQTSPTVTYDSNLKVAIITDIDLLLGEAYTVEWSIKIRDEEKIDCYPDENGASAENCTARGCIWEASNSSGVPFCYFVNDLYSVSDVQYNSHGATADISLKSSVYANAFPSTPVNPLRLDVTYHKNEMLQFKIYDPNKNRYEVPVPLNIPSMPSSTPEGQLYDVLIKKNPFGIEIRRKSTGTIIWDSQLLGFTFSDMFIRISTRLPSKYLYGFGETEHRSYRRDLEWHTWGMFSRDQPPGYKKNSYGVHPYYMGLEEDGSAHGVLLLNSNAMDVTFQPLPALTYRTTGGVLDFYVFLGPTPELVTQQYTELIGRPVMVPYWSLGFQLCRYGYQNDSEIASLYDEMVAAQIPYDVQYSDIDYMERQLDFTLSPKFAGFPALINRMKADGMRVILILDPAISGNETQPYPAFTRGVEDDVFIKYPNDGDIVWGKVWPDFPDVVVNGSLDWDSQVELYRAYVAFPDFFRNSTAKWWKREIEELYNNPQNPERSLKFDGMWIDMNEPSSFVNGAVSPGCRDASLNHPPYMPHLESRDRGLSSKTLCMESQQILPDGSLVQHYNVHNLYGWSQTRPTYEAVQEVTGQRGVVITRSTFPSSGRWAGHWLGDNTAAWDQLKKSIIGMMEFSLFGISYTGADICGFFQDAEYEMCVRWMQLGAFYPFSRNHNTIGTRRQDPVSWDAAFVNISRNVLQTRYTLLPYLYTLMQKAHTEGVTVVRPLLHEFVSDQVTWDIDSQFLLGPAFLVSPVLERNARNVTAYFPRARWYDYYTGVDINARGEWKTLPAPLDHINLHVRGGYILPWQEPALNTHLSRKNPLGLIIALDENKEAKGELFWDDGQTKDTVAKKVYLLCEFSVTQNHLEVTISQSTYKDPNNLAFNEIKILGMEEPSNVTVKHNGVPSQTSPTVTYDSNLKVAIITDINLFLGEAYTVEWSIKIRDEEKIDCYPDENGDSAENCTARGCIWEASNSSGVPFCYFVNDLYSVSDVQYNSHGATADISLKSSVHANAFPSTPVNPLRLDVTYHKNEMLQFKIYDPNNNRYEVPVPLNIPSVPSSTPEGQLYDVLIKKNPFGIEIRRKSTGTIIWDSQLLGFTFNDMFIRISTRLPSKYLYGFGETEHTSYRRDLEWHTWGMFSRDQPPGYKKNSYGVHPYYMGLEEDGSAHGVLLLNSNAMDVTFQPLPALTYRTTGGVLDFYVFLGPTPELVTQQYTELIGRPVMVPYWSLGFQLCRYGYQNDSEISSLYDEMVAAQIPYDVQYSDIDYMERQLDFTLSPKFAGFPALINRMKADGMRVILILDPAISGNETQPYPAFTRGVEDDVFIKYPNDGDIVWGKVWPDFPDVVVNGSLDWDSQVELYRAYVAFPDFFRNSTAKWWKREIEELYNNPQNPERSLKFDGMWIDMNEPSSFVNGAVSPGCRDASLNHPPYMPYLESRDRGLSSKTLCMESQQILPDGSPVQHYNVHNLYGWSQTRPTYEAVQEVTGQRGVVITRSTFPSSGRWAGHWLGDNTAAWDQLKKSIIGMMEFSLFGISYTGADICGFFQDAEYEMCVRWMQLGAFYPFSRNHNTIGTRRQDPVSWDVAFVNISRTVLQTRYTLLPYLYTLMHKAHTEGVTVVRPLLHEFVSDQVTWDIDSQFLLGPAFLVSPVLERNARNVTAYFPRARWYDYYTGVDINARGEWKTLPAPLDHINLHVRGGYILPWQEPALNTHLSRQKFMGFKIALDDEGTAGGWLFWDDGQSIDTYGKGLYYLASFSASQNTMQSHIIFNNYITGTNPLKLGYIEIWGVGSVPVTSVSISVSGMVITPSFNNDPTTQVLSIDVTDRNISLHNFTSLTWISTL

Compound `OCCN1C[C@H](O)[C@@H](O)[C@H](O)[C@H]1CO` [MIGLITOL] came in with an IC50 in assay [1] of 8200 nM.
Regarding `OC[C@@H]1[C@@H](O)[C@H](O)C[S+]1C[C@@H](O)[C@@H](O)CO` (some centres undefined), the 50% inhibitory concentration (IC50) on Maltase-glucoamylase is 9000 nM; in assay [1], 8000 nM; in assay [2] it was 300 nM; in assay [3], 1300 nM.
`CCCCCCCCCCCCCO[C@@H](CO)[C@H](O)C[S+]1C[C@@H](O)[C@H](O)[C@H]1CO` (some centres undefined): the 50% inhibitory concentration (IC50) is 1100 nM against Maltase-glucoamylase, 1040 nM in assay [1], 950 nM in assay [2] and 1300 nM in assay [3].
As for `O=S(=O)([O-])O[C@@H](CO)[C@H](O)C[S+]1C[C@@H](O)[C@H](O)[C@H]1CO` (some centres undefined), the figures for the IC50 in assay [1], in assay [2] and in assay [3] were 5200 nM, 1300 nM and 1600 nM, respectively.
For the compound `CC(C)CO[C@@H](CO)[C@H](O)C[S+]1C[C@@H](O)[C@H](O)[C@H]1CO` (some centres undefined), the IC50 turned out to be 690 nM against Maltase-glucoamylase, 790 nM in assay [1], 340 nM in assay [2] and 90 nM in assay [3].
Take `CCO[C@@H](CO)[C@H](O)C[S+]1C[C@@H](O)[C@H](O)[C@H]1CO` (some centres undefined): the IC50 stood at 960 nM at Maltase-glucoamylase, 270 nM in assay [2] and 120 nM in assay [3].
As to `CO[C@@H](CO)[C@H](O)C[S+]1C[C@@H](O)[C@H](O)[C@H]1CO` (some centres undefined), the IC50 against Maltase-glucoamylase came out at 2000 nM; in assay [1], 5300 nM; in assay [2], 390 nM; in assay [3] it was 460 nM.
The like results for `CCCCCCCO[C@@H](CO)[C@H](O)C[S+]1C[C@@H](O)[C@H](O)[C@H]1CO` (some centres undefined) were, in that order, 640 nM, 800 nM, 250 nM and 240 nM.
For the compound `CCCCCO[C@@H](CO)[C@H](O)C[S+]1C[C@@H](O)[C@H](O)[C@H]1CO` (some centres undefined), the figures for the IC50 (at Maltase-glucoamylase; in assay [2]; in assay [3]) were 1500 nM, 470 nM and 500 nM, respectively.
The compound `OCC(CO)N[C@H]1C[C@](O)(CO)[C@@H](O)[C@H](O)[C@H]1O` [VOGLIBOSE] showed a 50% inhibitory concentration (IC50) on Maltase-glucoamylase of 1300 nM.
On to `CC(C)(C)CO[C@@H](CO)[C@H](O)C[S+]1C[C@@H](O)[C@H](O)[C@H]1CO` (some centres undefined), for which the half-inhibitory concentration (IC50) is 470 nM on Maltase-glucoamylase, 300 nM in assay [1], 280 nM in assay [2] and 90 nM in assay [3].
As to `O=[N+]([O-])c1ccccc1CO[C@@H](CO)[C@H](O)C[S@@+]1C[C@@H](O)[C@H](O)[C@H]1CO`, the IC50 was 150 nM on Maltase-glucoamylase, 130 nM in assay [1], 210 nM in assay [2] and 42 nM in assay [3].
